Source: ChEMBL document CHEMBL4665625, “New pyrido[3,4-g]quinazoline derivatives as CLK1 and DYRK1A inhibitors: synthesis, biological evaluation and binding mode analysis” (Eur J Med Chem, 2019)

What was measured:
[1] = Antiproliferative activity against hTERT-RPE1 cells assessed as cell viability at 2 uM after 48 hrs by CellTiter96 AQueous assay relative to control; type: cell-based, TERT-RPE1; conditions: human, read-out: Activity
In short: (§1)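 Cells grown in McCoy's 5a (HCT116), DMEM (SH-SY5Y, MDA-MB231, U-2 OS) or DMEM:F12 (hTERT-RPE1), each with 10% fetal calf serum, 2 mM L-glutamine, penicillin/streptomycin. Exposed to compound at 2 μM for 48 h; viability read by CellTiter96 AQueous per manufacturer, as % of DMSO-treated cells. Triplicate, mean ± SD; staurosporine as positive control.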

[2] = target: T1, Glycogen synthase kinase-3 (Sus scrofa) (UniProt B2LUN4+I6LNT8); test: Inhibition of porcine brain GSK-3alpha/beta assessed as residual activity at 10 uM using YRRAAVPPSPSLSRHSSPHQSpEDEEE as substrate in presence of [gamma-33P]ATP relative to control; type: tissue-based; conditions: Sus scrofa domesticus
Sus scrofa domesticus [3] = species on record: Sus scrofa domesticus; test: Inhibition of porcine brain CK1delta/epsilon assessed as residual activity at 10 uM using RRKHAAIGSpAYSITA as substrate in presence of [gamma-33P]ATP relative to control; type: tissue-based
[4] = target: T1, Glycogen synthase kinase-3 (Sus scrofa); test: Inhibition of porcine brain GSK-3alpha/beta assessed as residual activity at 1 uM using YRRAAVPPSPSLSRHSSPHQSpEDEEE as substrate in presence of [gamma-33P]ATP relative to control; type: tissue-based; conditions: Sus scrofa domesticus
In short: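 Affinity-purified porcine brain GSK-3α/β with 0.01 µg/µl GS-1 peptide (phosphoserine-primed) as substrate and 15 µM [γ-33P]ATP. Buffer was 25 mM Tris-HCl pH 7.5, 10 mM MgCl2, 1 mM EGTA, 1 mM DTT, 50 µg/ml heparin and 0.15 mg/ml BSA. Radioactive incorporation was compared with DMSO-dilution controls, in triplicate.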

[5] = target: T2, Cyclin-dependent kinase 5/CDK5 activator 1 (Homo sapiens) (UniProt Q00535+Q15078); test: Inhibition of recombinant human CDK5/p25 expressed in bacteria assessed as residual activity at 10 uM using histone H1 as substrate in presence of [gamma-33P]ATP relative to control
In short: (§2)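 Human recombinant CDK5/p25 (bacterially expressed) assayed with 0.8 μg/μl histone H1 as substrate and 15 μM [γ-33P]ATP. Residual activity versus DMSO controls, triplicate.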

[6] = target: T3, Dual specificity protein kinase CLK1 (Mus musculus, UniProt P22518); test: Inhibition of recombinant mouse CLK1 expressed in bacteria using GRSRSRSRSRSR as substrate in presence of [gamma-33P]ATP
[7] = target: Dual specificity protein kinase CLK1 (Mus musculus) (UniProt P22518); test: Inhibition of recombinant mouse CLK1 expressed in bacteria assessed as residual activity at 1 uM using GRSRSRSRSRSR as substrate in presence of [gamma-33P]ATP relative to control
U2OS = test: Antiproliferative activity against human U2OS cells assessed as cell viability at 2 uM after 48 hrs by CellTiter96 AQueous assay relative to control; type: functional; conditions: read-out: Activity; in short: as §1
[8] = target: Dual specificity tyrosine-phosphorylation-regulated kinase 1A (Rattus norvegicus) (UniProt Q63470); test: Inhibition of rat DYRK1A kinase domain (1 to 499 residues) expressed in bacteria assessed as residual activity at 1 uM using KKISGRLSPIMTEQ as substrate in presence of [gamma-33P]ATP relative to control
In short: (§3)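 Buffer: 10 mM MgCl2, 1 mM EGTA, 1 mM DTT, 25 mM Tris-HCl pH 7.5, 50 μg/ml heparin, 0.15 mg/ml BSA.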

Sus scrofa domesticus [9] = species on record: Sus scrofa domesticus; test: Inhibition of porcine brain CK1delta/epsilon assessed as residual activity at 1 uM using RRKHAAIGSpAYSITA as substrate in presence of [gamma-33P]ATP relative to control; type: tissue-based
[10] = target: T2, Cyclin-dependent kinase 5/CDK5 activator 1 (Homo sapiens); test: Inhibition of recombinant human CDK5/p25 expressed in bacteria assessed as residual activity at 1 uM using histone H1 as substrate in presence of [gamma-33P]ATP relative to control; in short: as §2
[11] = target: Dual specificity protein kinase CLK1 (Mus musculus) (UniProt P22518); test: Inhibition of recombinant mouse CLK1 expressed in bacteria assessed as residual activity at 10 uM using GRSRSRSRSRSR as substrate in presence of [gamma-33P]ATP relative to control
[12] = Selectivity index, ratio of IC50 for recombinant mouse CLK1 expressed in bacteria to IC50 for rat DYRK1A kinase domain (1 to 499 residues) expressed in bacteria
[13] = target: T4, Dual specificity tyrosine-phosphorylation-regulated kinase 1A (Rattus norvegicus, UniProt Q63470); test: Inhibition of rat DYRK1A kinase domain (1 to 499 residues) expressed in bacteria using KKISGRLSPIMTEQ as substrate in presence of [gamma-33P]ATP; in short: as §3
HCT-116 = test: Antiproliferative activity against human HCT116 cells assessed as cell viability at 2 uM after 48 hrs by CellTiter96 AQueous assay relative to control; type: functional; conditions: read-out: Activity; in short: as §1
[14] = target: Dual specificity tyrosine-phosphorylation-regulated kinase 1A (Rattus norvegicus) (UniProt Q63470); test: Inhibition of rat DYRK1A kinase domain (1 to 499 residues) expressed in bacteria assessed as residual activity at 10 uM using KKISGRLSPIMTEQ as substrate in presence of [gamma-33P]ATP relative to control; in short: as §3
MDA-MB-231 = test: Antiproliferative activity against human MDA-MB-231 cells assessed as cell viability at 2 uM after 48 hrs by CellTiter96 AQueous assay relative to control; type: functional; conditions: read-out: Activity; in short: as §1
SH-SY5Y = test: Antiproliferative activity against human SH-SY5Y cells assessed as cell viability at 2 uM after 48 hrs by CellTiter96 AQueous assay relative to control; type: functional; conditions: read-out: Activity; in short: as §1
[15] = target: T3, Dual specificity protein kinase CLK1; test: Inhibition of recombinant mouse CLK1 expressed in bacteria using GRSRSRSRSRSR as substrate measured after 30 mins in presence of ATP by ADP-Glo kinase assay
In short: (§4)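 ADP-Glo luminescent kinase assay at 10 μM ATP, 30 min reaction at 30 °C; luminescence read as relative light units to derive IC50.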

[16] = target: T4, Dual specificity tyrosine-phosphorylation-regulated kinase 1A; test: Inhibition of rat DYRK1A kinase domain (1 to 499 residues) expressed in bacteria using KKISGRLSPIMTEQ as substrate measured after 30 mins in presence of ATP by ADP-Glo kinase assay; in short: as §4

T3 sequence (P22518 whole entry): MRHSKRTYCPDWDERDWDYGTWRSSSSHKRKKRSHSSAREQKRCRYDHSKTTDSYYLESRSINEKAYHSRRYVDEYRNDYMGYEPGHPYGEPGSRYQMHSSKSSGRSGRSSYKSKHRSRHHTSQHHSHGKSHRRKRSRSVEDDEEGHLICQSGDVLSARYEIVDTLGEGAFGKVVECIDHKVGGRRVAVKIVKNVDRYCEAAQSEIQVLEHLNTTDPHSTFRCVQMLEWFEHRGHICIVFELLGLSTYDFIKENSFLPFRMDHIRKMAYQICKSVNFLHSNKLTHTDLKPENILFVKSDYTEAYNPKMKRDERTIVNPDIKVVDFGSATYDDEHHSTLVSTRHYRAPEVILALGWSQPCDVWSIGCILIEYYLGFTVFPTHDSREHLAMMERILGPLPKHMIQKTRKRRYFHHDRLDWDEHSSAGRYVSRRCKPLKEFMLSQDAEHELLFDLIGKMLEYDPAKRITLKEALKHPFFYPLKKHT
Chain of Dual specificity protein kinase CLK1 (Mus musculus) (P22518 whole entry, looked up, the tested form may be a part): as the sequence (P22518 whole entry) above
T2 sequence (Q00535 whole entry): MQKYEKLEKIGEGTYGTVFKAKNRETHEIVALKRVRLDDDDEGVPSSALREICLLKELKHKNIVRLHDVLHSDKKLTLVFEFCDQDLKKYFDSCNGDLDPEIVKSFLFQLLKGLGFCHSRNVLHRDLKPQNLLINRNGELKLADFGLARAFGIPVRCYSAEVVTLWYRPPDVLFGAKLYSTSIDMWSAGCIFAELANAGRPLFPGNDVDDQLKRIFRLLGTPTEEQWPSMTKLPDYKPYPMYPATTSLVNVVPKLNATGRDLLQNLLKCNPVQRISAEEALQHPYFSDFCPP
T2 sequence (Q15078 99-307 partner limits assumed): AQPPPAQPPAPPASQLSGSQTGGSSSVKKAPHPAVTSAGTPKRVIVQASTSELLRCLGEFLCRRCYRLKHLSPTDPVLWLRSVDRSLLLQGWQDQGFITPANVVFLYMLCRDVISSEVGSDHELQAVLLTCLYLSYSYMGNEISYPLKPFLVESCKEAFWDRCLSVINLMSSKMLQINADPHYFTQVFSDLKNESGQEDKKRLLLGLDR

In the case of Nc1c2ccncc2cc2cnc(NCCCN3CCOCC3)nc12, the viability at 48 h, 2 µM [1] is reported as 0%, the Activity [2] is reported as 6% and the Activity (Sus scrofa domesticus [3]) is reported as 24%. The Activity [4] was 41%, the Activity [5] was 23% and the IC50 [6] was 290 nM. It also gave an Activity [7] of 20%, a viability at 2 µM (U2OS) of 6.4% and an Activity [8] of 5%. It also gave an Activity (Sus scrofa domesticus [9]) of 53%, an Activity [10] of 67% and an Activity [11] of 4%. For the same compound, the Ratio IC50 [12] was 12.6, the IC50 [13] was 23 nM and the viability at 2 µM (HCT-116) was 0.8%. For the same compound, the Activity [14] was 6%, the viability at 2 µM (MDA-MB-231) was 15% and the viability at 2 µM (SH-SY5Y) was 3.6%.
With CNc1ncc2cc3cnccc3c(N)c2n1 the Activity [2] was 40%, the Activity (Sus scrofa domesticus [3]) was 60% and the Activity [4] was 79%. For the same compound, the Activity [5] was 3%, the Activity [7] was 9% and the Activity [8] was 27%. It also gave an Activity (Sus scrofa domesticus [9]) of 85%, an Activity [10] of 33% and an Activity [11] of 1%. For the same compound, the Activity [14] was 1% and the IC50 [15] was 274 nM.
In the case of CCN(CC)CCCNc1ncc2cc3cnccc3c(N)c2n1, the Activity [2] is reported as 22%, the Activity (Sus scrofa domesticus [3]) is reported as 45% and the Activity [4] is reported as 61%. It also gave an Activity [5] of 20%, an IC50 [6] of 160 nM and an Activity [7] of 21%. The Activity [8] was 24%, the Activity (Sus scrofa domesticus [9]) was 68% and the Activity [10] was 68%. For the same compound, the Activity [11] was 2%, the IC50 [13] was 80 nM and the Activity [14] was 2%.
Compound CN1CCN(CCNc2ncc3cc4cnccc4c(N)c3n2)CC1 has a viability at 48 h, 2 µM [1] of 19.4%, an Activity [2] of 22% and an Activity (Sus scrofa domesticus [3]) of 70%. For the same compound, the Activity [4] was 44%, the Activity [5] was 55% and the IC50 [6] was 210 nM. For the same compound, the Activity [7] was 21%, the viability at 2 µM (U2OS) was 13% and the Activity [8] was 19%. For the same compound, the Activity (Sus scrofa domesticus [9]) was 100%, the Activity [10] was 88% and the Activity [11] was 4%. It also gave an IC50 [13] of 120 nM, a viability at 2 µM (HCT-116) of 6.1% and an Activity [14] of 2%. For the same compound, the viability at 2 µM (MDA-MB-231) was 21.7% and the viability at 2 µM (SH-SY5Y) was 62%.
Nc1c2ccncc2cc2cnc(NCCN3CCOCC3)nc12 gave an Activity [2] of 24%, an Activity (Sus scrofa domesticus [3]) of 34% and an Activity [4] of 76%. It also gave an Activity [5] of 10%, an Activity [7] of 27% and an Activity [8] of 17%. For the same compound, the Activity (Sus scrofa domesticus [9]) was 77%, the IC50 [16] was 197 nM and the Activity [10] was 52%. It also gave an Activity [11] of 4% and an Activity [14] of 1%.
Compound O=[N+]([O-])c1c2ccncc2cc2cnc(NCCCN3CCOCC3)nc12 has a viability at 48 h, 2 µM [1] of 31%, an Activity [2] of 15% and an Activity (Sus scrofa domesticus [3]) of 38%. For the same compound, the Activity [4] was 76%, the Activity [5] was 60% and the IC50 [6] was 120 nM. It also gave an Activity [7] of 14%, a viability at 2 µM (U2OS) of 27% and an Activity [8] of 68%. For the same compound, the Activity (Sus scrofa domesticus [9]) was 100%, the Activity [10] was 100% and the Activity [11] was 3%. It also gave a viability at 2 µM (HCT-116) of 16.8%, an Activity [14] of 10% and a viability at 2 µM (MDA-MB-231) of 39%. It also gave a viability at 2 µM (SH-SY5Y) of 54%.
For CN(C)CCCNc1ncc2cc3cnccc3c(N)c2n1, the viability at 48 h, 2 µM [1] was 0%, the Activity [2] was 10% and the Activity (Sus scrofa domesticus [3]) was 61%. It also gave an Activity [4] of 36%, an Activity [5] of 34% and an IC50 [6] of 120 nM. The Activity [7] was 14%, the viability at 2 µM (U2OS) was 0% and the Activity [8] was 17%. It also gave an Activity (Sus scrofa domesticus [9]) of 96%, an Activity [10] of 77% and an Activity [11] of 1%. The IC50 [13] was 120 nM, the viability at 2 µM (HCT-116) was 0% and the Activity [14] was 1%. The viability at 2 µM (MDA-MB-231) was 0.4% and the viability at 2 µM (SH-SY5Y) was 0%.
In the case of Nc1c2ccncc2cc2cnc(NCCCN3CCCC3)nc12, the viability at 48 h, 2 µM [1] is reported as 52%, the Activity [2] is reported as 23% and the Activity (Sus scrofa domesticus [3]) is reported as 23%. It also gave an Activity [4] of 50%, an Activity [5] of 44% and an Activity [7] of 26%. The viability at 2 µM (U2OS) was 33%, the Activity [8] was 25% and the Activity (Sus scrofa domesticus [9]) was 69%. It also gave an Activity [10] of 86%, an Activity [11] of 4% and an IC50 [13] of 90 nM. For the same compound, the viability at 2 µM (HCT-116) was 21%, the Activity [14] was 1% and the viability at 2 µM (MDA-MB-231) was 22%. The viability at 2 µM (SH-SY5Y) was 92.2%.
CN1CCN(CCCNc2ncc3cc4cnccc4c(N)c3n2)CC1 showed a viability at 48 h, 2 µM [1] of 0%, an Activity [2] of 4% and an Activity (Sus scrofa domesticus [3]) of 30%. For the same compound, the Activity [4] was 35%, the Activity [5] was 15% and the IC50 [6] was 117 nM. For the same compound, the Activity [7] was 8%, the viability at 2 µM (U2OS) was 0.1% and the Activity [8] was 4%. The Activity (Sus scrofa domesticus [9]) was 61%, the Activity [10] was 49% and the Activity [11] was 6%. For the same compound, the Ratio IC50 [12] was 5.9, the IC50 [13] was 20 nM and the viability at 2 µM (HCT-116) was 0%. For the same compound, the Activity [14] was 1%, the viability at 2 µM (MDA-MB-231) was 3.6% and the viability at 2 µM (SH-SY5Y) was 0.1%.
